In ChEMBL document CHEMBL1128321, “Piperazinylalkyl heterocycles as potential antipsychotic agents” (J Med Chem, 1995):

What was measured:
[1] = biological target: T1, 5-hydroxytryptamine receptor 1A (Rattus norvegicus, UniProt P19327); experiment: Binding affinity was determined against 5-hydroxytryptamine 1A receptor using […]
T1 sequence (P19327 whole entry): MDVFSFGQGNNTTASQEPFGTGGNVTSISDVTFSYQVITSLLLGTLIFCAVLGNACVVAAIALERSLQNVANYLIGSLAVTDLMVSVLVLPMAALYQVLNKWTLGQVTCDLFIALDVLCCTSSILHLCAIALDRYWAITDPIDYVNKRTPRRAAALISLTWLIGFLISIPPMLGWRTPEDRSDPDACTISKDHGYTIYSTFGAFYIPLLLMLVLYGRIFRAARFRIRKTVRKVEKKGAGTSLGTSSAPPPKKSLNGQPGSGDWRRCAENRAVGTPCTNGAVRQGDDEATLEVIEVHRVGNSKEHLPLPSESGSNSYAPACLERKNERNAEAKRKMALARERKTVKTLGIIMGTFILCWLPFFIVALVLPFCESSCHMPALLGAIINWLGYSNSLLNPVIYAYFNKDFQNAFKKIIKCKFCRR

[2] = Stability half-life at pH-2; format: physicochemical
Method in brief: (§1)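 Half-life measured in solution at pH 2, about 3 × 10⁻³ M compound in citric acid–phosphate buffer at 22 °C.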

Rattus norvegicus [3] = experiment: Conditioned avoidance response activity was determined by the ability to block the conditioned avoidance of a foot shock at 5 mg/kg(ip); format: functional
Method in brief: (§2)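 Male Fischer 344 rats (300–500 g) trained on a discrete-trial single-lever task, pressing the lever to avoid an impending shock; block of responding read at time of peak effect. Escape loss = percent of animals failing to escape the shock; >20% escape loss with CAR inhibition taken as potential for sedation.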

Rattus norvegicus [4] = experiment: Percentage of animals failing to escape shock was measured, affording a rough index for nonspecific sedation at 5 mg/kg(ip)
Rattus norvegicus [5] = experiment: Conditioned avoidance response activity was determined by the ability to block the conditioned avoidance of a foot shock at 15 mg/kg(ip); format: functional; method in brief: as §2
[6] = Stability half-life at pH-2; stable; format: physicochemical; method in brief: as §1

Ki [1]	half-life [2]	T1/2 [6]	Compound	inhibition in vivo at 5 mg/kg (Rattus norvegicus [3])	Esc loss (Rattus norvegicus [4])	inhibition in vivo at 15 mg/kg (Rattus norvegicus [5])
94 nM	18.3 h		CC(C)Oc1ccccc1N1CCN(Cc2cc(CN3CCCCC3=O)no2)CC1.Cl	0%	0%	
0.84 nM	1.07 h		CC(C)Oc1ccccc1N1CCN(Cc2ccc(CN(C)C(=O)C(C)C)n2C)CC1.O=C(O)CCC(=O)O	3%	0%	
	< 0.217 h		CC(C)Oc1ccccc1N1CCN(Cc2ccc(CCN3CCCCC3=O)n2C)CC1.Cl	77%	27%	
	3.7 h		CC(C)Oc1ccccc1N1CCN(Cc2ccc(CN(C)S(C)(=O)=O)n2C)CC1.O=C(O)CCC(=O)O	8%	0%	
4.5 nM			CCCCC(=O)N(C)Cc1ccc(CN2CCN(c3ccccc3OC)CC2)n1C.O=C(O)CCC(=O)O	2%	1%	
1.9 nM			COc1ccccc1N1CCN(Cc2ccc(CN3C(=O)c4ccccc4C3=O)o2)CC1		0%	3%
21 nM		Stable	CC(C)Oc1ccccc1N1CCN(Cc2ccc(CN3CCCCC3=O)o2)CC1.O=C(O)CCC(=O)O	46%	0%	
4.7 nM			CC(C)Oc1ccccc1N1CCN(Cc2ccc(CN(C(=O)C3CCCCC3)C(C)C)n2C)CC1.O=C(O)CCC(=O)O	13%	0%	
18 nM	2.5 h		CCCCS(=O)(=O)N(C)Cc1ccc(CN2CCN(c3ccccc3OC(C)C)CC2)n1C.O=C(O)CCC(=O)O	2%	0%	
4.2 nM			CC(C)Oc1ccccc1N1CCN(Cc2ccc(C(=O)N3CCCCC3)s2)CC1.O=C(O)CCC(=O)O	56%	18%	
11 nM	2.87 h		COc1ccccc1N1CCN(Cc2ccc(CN(C)S(C)(=O)=O)n2C)CC1.O=C(O)CCC(=O)O	23%	4%	
			CC(C)Oc1ccccc1N1CCN(Cc2ccc(C(=O)N3CCCCC3)n2C)CC1.Cl		5%	56%
10 nM			CC(C)Oc1ccccc1N1CCN(CC2CC(CN3CCCCC3=O)=NO2)CC1 (stereo unspecified)	69%	20%	
27 nM			COc1ccccc1N1CCN(Cc2ccc(CN3CCCCCC3=O)o2)CC1.O=C(O)CCC(=O)O		11%	93%
51 nM	10.5 h		CC(C)Oc1ccccc1N1CCN(Cc2ccc(CN3CCCCCC3=O)o2)CC1.O=C(O)CCC(=O)O		1%	83%
			COc1ccccc1N1CCN(Cc2ccc(CN(Cc3ccccc3)C(C)=O)n2C)CC1.O=C(O)CCC(=O)O	3%	0%	
39 nM	2.17 h		COc1ccccc1N1CCN(Cc2ccc(CN(C)S(=O)(=O)C(C)C)n2C)CC1.O=C(O)CCC(=O)O	6%	0%	
			CC(C)Oc1ccccc1N1CCN(Cc2cccc(C(=O)N3CCCCC3)c2)CC1 [MAZAPERTINE]	98%		
16 nM			COc1ccccc1N1CCN(Cc2ccc(CN(C(C)=O)C(C)C)n2C)CC1.O=C(O)CCC(=O)O	8%	0%	
12 nM		Stable	CC(C)Oc1ccccc1N1CCN(CCc2ccc(C(=O)C(=O)N3CCCCCC3)n2C)CC1.O=C(O)CCC(=O)O	1%	0%	
57 nM	72.4 h		CNC(=O)c1ccc(CN2CCN(c3ccccc3OC(C)C)CC2)n1C.O=C(O)CCC(=O)O	15%	0%	
5.7 nM			CC(C)Oc1ccccc1N1CCN(Cc2ccc(CN(C)S(=O)(=O)C(C)C)n2C)CC1.O=C(O)CCC(=O)O		0%	0%
3.2 nM			CC(C)Oc1ccccc1N1CCN(Cc2ccc(C(=O)N3CCCCCC3)s2)CC1.Cl	8%	3%	
38 nM			COc1ccccc1N1CCN(Cc2ccc(CN3CCCCC3=O)o2)CC1.O=C(O)CCC(=O)O		0%	10%
0.63 nM			Cl.O=C(c1ccc(CN2CCN(c3cccc4ccoc34)CC2)s1)N1CCCCC1	3%	0%	

Ki [1]	half-life [2]	T1/2 [6]	Compound	inhibition in vivo at 5 mg/kg (Rattus norvegicus [3])	Esc loss (Rattus norvegicus [4])	inhibition in vivo at 15 mg/kg (Rattus norvegicus [5])
829 nM	70.3 h		CC(C)Oc1ccccc1N1CCN(Cc2cccc(CN3CCCCC3=O)n2)CC1.Cl	85%	15%	
			CCCN(Cc1ccc(CN2CCN(c3ccccc3OC)CC2)n1C)S(=O)(=O)c1ccccc1		0%	0%
	< 0.117 h		COc1ccccc1N1CCN(Cc2ccc(CCN3CCCCC3=O)n2C)CC1.Cl	75%	9%	
7.1 nM	3.7 h		CCCCS(=O)(=O)N(C)Cc1ccc(CN2CCN(c3ccccc3OC)CC2)n1C.O=C(O)CCC(=O)O	7%	1%	
0.07 nM			O=C(O)CCC(=O)O.O=C1CCCCN1Cc1ccc(CN2CCN(c3cccc4ccoc34)CC2)s1	63%	5%	
	57.7 h		CC(C)Oc1ccccc1N1CCN(Cc2cc(CO)no2)CC1	29%	1%	
1.9 nM			CC(C)Oc1ccccc1N1CCN(Cc2ccc(CN(C(=O)C(C)C)C(C)C)n2C)CC1.O=C(O)CCC(=O)O	0%	0%	
248 nM		Stable	CNC(=O)c1ccc(CN2CCN(c3ccccc3OC)CC2)n1C.O=C(O)CCC(=O)O	22%	0%	
			COc1ccccc1N1CCN(Cc2ccc(CN(C(C)C)S(C)(=O)=O)n2C)CC1	1%	0%	
9.4 nM	85 h		CC(C)Oc1ccccc1N1CCN(CCc2ccc(C(=O)C(=O)N3CCOCC3)n2C)CC1.O=C(O)CCC(=O)O	2%	0%	
2.3 nM		Stable	CC(C)Oc1ccccc1N1CCN(CCc2ccc(C(=O)C(=O)N3CCCCC3)n2C)CC1.O=C(O)CCC(=O)O	16%	1%	
2.5 nM			CC(C)Oc1ccccc1N1CCN(Cc2cc(C(=O)N3CCCCC3)cs2)CC1.Cl	72%	34%	
0.41 nM			CC(C)Oc1ccccc1N1CCN(Cc2cc(C(=O)N3CCCCCC3)cs2)CC1.Cl	45%	4%	
			COc1ccccc1N1CCN(Cc2ccc(CN(Cc3ccccc3)C(=O)c3ccccc3)n2C)CC1.O=C(O)CCC(=O)O	8%	0%	
1.4 nM		Stable	COc1ccccc1N1CCN(CCc2ccc(CN3CCCCC3=O)n2C)CC1.O=C(O)CCC(=O)O	23%	4%	
120 nM	60.9 h		CC(C)Oc1ccccc1N1CCN(CC2CC(CO)=NO2)CC1 (stereo unspecified)	96%	26%	
0.25 nM			CCCCC(=O)N(C)Cc1ccc(CN2CCN(c3ccccc3OC(C)C)CC2)n1C.O=C(O)CCC(=O)O	4%	0%	
11 nM			COc1ccccc1N1CCN(Cc2ccc(CN(C(=O)C3CCCCC3)C(C)C)n2C)CC1.O=C(O)CCC(=O)O	36%	26%	
			COc1ccccc1N1CCN(Cc2ccc(CNC(C)=O)n2C)CC1.O=C(O)CCC(=O)O	14%	3%	
48 nM	382 h		CC(C)NC(=O)c1ccc(CN2CCN(c3ccccc3OC(C)C)CC2)n1C.O=C(O)CCC(=O)O	1%	0%	
12 nM	1.17 h		CC(=O)N(C)Cc1ccc(CN2CCN(c3ccccc3OC(C)C)CC2)n1C.O=C(O)CCC(=O)O	63%	2%	
39 nM			COc1ccccc1N1CCN(Cc2ccc(CN(C)C(C)=O)n2C)CC1.O=C(O)CCC(=O)O	52%	2%	
1.5 nM		Stable	CC(C)Oc1ccccc1N1CCN(CCc2ccc(CN3CCCCC3=O)n2C)CC1.O=C(O)CCC(=O)O	82%	19%	
3.1 nM			CC(C)Oc1ccccc1N1CCN(Cc2ccc(CN3CCCCC3=O)s2)CC1.Cl	58%	3%	
25 nM			COc1ccccc1N1CCN(CCc2ccc(C(=O)C(=O)N3CCCCC3)n2C)CC1.O=C(O)CCC(=O)O	45%	26%	
